Only some compounds are listed: those with a hit (about 1.1% of all), similar ones and a draw of the others.
GASC-1 inh – blocks human GASC-1 demethylase activity; Q9H3R0; GST-JMJD2C(1-420) H3K9me3 demethylation, DELFIA europium; inhibition, % at 2.35 µM; actives 0.069% (n = 330,000); AID 2099;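 active = more than half of a compound's replicate wells show inhibition beyond 50%, single wells judged on their own value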;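 note: signal counts dimethyl H3K9 product captured on neutravidin plate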
Target sequence (Q9H3R0 1-420 limits assumed): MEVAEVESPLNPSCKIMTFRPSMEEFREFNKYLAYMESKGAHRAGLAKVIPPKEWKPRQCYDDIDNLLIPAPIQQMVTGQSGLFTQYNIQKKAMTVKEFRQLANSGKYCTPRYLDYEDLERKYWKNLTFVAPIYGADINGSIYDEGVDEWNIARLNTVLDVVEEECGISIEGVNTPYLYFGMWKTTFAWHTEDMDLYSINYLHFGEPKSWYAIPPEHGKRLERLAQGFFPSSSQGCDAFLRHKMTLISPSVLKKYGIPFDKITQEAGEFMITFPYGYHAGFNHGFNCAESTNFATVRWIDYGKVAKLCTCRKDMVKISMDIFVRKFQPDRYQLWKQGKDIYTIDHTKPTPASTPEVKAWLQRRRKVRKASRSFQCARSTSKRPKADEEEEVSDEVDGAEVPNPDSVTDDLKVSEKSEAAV
SENP1 FRET inh – blocks the human SENP1 SUMO protease catalytic domain | Q9P0U3 | recombinant SENP1 catalytic domain, CyPet-SUMO1-YPet FRET cleavage | inhibition, % at 10 µM | actives 0.21% (n = 360,000);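 active = inhibition at least 30% at 10 µM, raw YFP signal under a set limit, fluorescence ratio 0.5 to 1.5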
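Material: hSENP1 catalytic domain, recombinant; medium: Tris pH 8 with BME, BSA, NP40 and catalase; compound: single concentration of 10 µM compound, 0.5% DMSO final; technique: FRET read of cyan and yellow fluorescence; timing: 50 min enzyme reaction, room temperature, light-protected; reagent: SFCypet-SUMO1-SFYpet substrate at 25 nM; control set: no-enzyme low, enzyme-DMSO high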
FAS-TE inh – inhibitors of human fatty acid synthase thioesterase domain. P49327. recombinant FAS-TE, OMFH fluorogenic substrate, fluorescence endpoint. inhibition, % at 15 µM. actives 0.67% (n = 360,000). AID 602261;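 active = compounds whose normalised, plate-corrected inhibition of enzyme fluorescence in the single-dose primary screen is 50% or more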
Arrestin-AP2 inh – inhibitors of human beta-arrestin and AP2 interaction; inhibition, % at 10 µM; FITC-arrestin peptide / GST-AP2 beads, flow cytometry; AP2 beta2 appendage carries R879A mutation; AID 504490; actives 0.31% (n = 340,000);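 active = inhibition above a set limit, near 3 SD of compounds lacking own fluorescence, cut at about 54% in these data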
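Assay system: GST-AP2 R879A bound to glutathione beads, E. coli-expressed; Medium: PBS with 0.05% Tween 20 and 0.1% BSA; Also added: fluorescein-tagged arrestin peptide at 50 nM final; Timing: 12 min plus 1 h, RT; Measured by: flow cytometry, FL1 (488/535 nm); Evaluation: percent drop in bead-associated FITC signal.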
Arr AP2 CP1 – inhibitors of human beta-arrestin and AP2 interaction. actives 2% (n = 1,300). inhibition, % at 10 µM. shares compounds with Arrestin-AP2 inh. AID 504908. GST-AP2 beads, FITC arrestin peptide binding, flow cytometry; GST-fused beta2-adaptin appendage, R879A mutant;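 active = inhibition above a set limit, roughly 3 SD of non-fluorescent compound noise, cut at about 38% in these data; inactive = inhibition at or below that limit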;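 note: loss of bead fluorescence from 50 nM FITC arrestin peptide bound to appendage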
GST-FITC bead – counter-screen for beta-arrestin AP2 inhibitors: GST-GSH bead binding; GST-fluorescein binding to GSH beads, fluorescence; inhibition, % at 10 µM; AID 588338; shares compounds with Arrestin-AP2 inh; actives 2% (n = 1,300);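 active = inhibition above 50%, about 3 SD of the inhibition seen with non-fluorescent compounds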;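 note: fluorescein maleimide labelled GST captured on 4 micron glutathione beads; higher means more loss of bead fluorescence from quenching or blocked binding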
Each line names hits and unclear results; the compound was inactive in the other large screens (follow-up assays come after a bar, where shown).

COc1ccc(OC)c(C(=O)CSc2nnc(Cc3cccs3)n2CCc2ccccc2)c1	none
C[C@H](CO)N1C[C@H](C)[C@@H](CN(C)C(=O)Nc2ccc3c(c2)OCO3)Oc2c(NC(=O)C3CCCCC3)cccc2C1=O	none (no result: GASC-1 inh)
CCOc1ccccc1C(=O)Nc1cc2c(cc1N1CCCC1)n(CC)c(=O)n2CC	none | Arr AP2 CP1 inactive | GST-FITC bead inactive
CCCCC(=O)Nc1ccc(C(=O)c2ccccc2)cc1	none
O=S(=O)(NCCOc1ccccc1F)c1ccc(Cl)cc1F	Arrestin-AP2 inh 60 | Arr AP2 CP1 inactive | GST-FITC bead inactive
CCOc1ccccc1NC(=O)c1ccc(F)c(S(=O)(=O)N2CCC3(CC2)OCCO3)c1	Arrestin-AP2 inh 61 | Arr AP2 CP1 inactive | GST-FITC bead inactive
CCc1ccc2[nH]c(=O)c(CN(CCN3CCCC3)C(=O)NC3CCCCC3)cc2c1	none | Arr AP2 CP1 inactive | GST-FITC bead inactive
Cn1cc(CC(=O)NCCCN2CCCC2)c2ccccc21	none
Cc1ccc2c(c1)C(c1ccccc1)N(C(=O)c1ccccc1)CC(=O)N2 (stereo not given)	none
Cc1ccc(C(=O)Nc2ccccc2C(=O)N2CCCC(C)C2)cc1 (stereo not given)	Arrestin-AP2 inh 56 | Arr AP2 CP1 inactive | GST-FITC bead inactive
CC1Cc2ccccc2N1S(=O)(=O)c1cccc(C(=O)NC2CC2)c1 (stereo not given)	Arrestin-AP2 inh 88.5 | Arr AP2 CP1 inactive | GST-FITC bead inactive
CC(C)c1nnc(NC(=O)Cc2ccccc2[N+](=O)[O-])s1	Arrestin-AP2 inh 58 | Arr AP2 CP1 inactive | GST-FITC bead inactive
CCSc1nnc(NC(=O)C2C3CCC(C3)C2C(=O)O)s1 (stereo not given)	Arrestin-AP2 inh 60 | Arr AP2 CP1 inactive | GST-FITC bead inactive
Cn1c(=O)[nH]c(=O)c2c1nc(N1CCNCC1)n2Cc1ccccc1Cl	none
COc1ccccc1/C=C/C1(C(=O)NC2CCCC2)CC(=O)N1c1ccccc1 (stereo not given)	none
COc1ccc(CC(=O)N(C)Cc2ccc(Cl)cc2)cc1S(=O)(=O)N1CCOCC1	Arrestin-AP2 inh 64 | Arr AP2 CP1 inactive | GST-FITC bead inactive
COc1ccc2nc(Cl)c(/C=N/Nc3ccccn3)cc2c1	Arrestin-AP2 inh 59 | Arr AP2 CP1 inactive | GST-FITC bead inactive
CCn1c(=O)n(CC)c2cc(N3CCCC3)c(NC(=O)c3cccc(Cl)c3)cc21	none | Arr AP2 CP1 inactive | GST-FITC bead inactive
CCCN(CCC)CCNS(=O)(=O)c1ccc2c(c1)oc(=O)n2C	none
Cc1cc(Cl)ccc1OCC(=O)N(Cc1cccs1)C1CCS(=O)(=O)C1 (stereo not given)	none
COC(=O)[C@]1(Cc2ccccc2)N[C@H](CN(C)S(=O)(=O)c2ccc(C(F)(F)F)cc2)[C@@H]2C(=O)N(Cc3ccccc3)C(=O)[C@@H]21	none
CCn1c(=O)n(CC)c2cc(N3CCCC3)c(NC(=O)c3cccc(C)c3)cc21	Arrestin-AP2 inh 64 | Arr AP2 CP1 inactive | GST-FITC bead inactive
Cc1ccc(C(=O)NCC(=O)OCC(=O)c2c(N)n(C)c(=O)n(C)c2=O)s1	Arrestin-AP2 inh 75 | Arr AP2 CP1 inactive | GST-FITC bead inactive
CCOC(=O)C1=C(COC(=O)CCc2ccc(F)cc2)NC(=O)NC1C (stereo not given)	none | Arr AP2 CP1 inactive | GST-FITC bead inactive
COc1ccc([C@@H]2[C@@H]3C(=O)N(C(C)(C)C)C(=O)[C@@H]3[C@]3(Cc4ccccc4)C(=O)N(c4cccc(C)c4)C(=O)N23)cc1	none
CCOC(=O)C1=NN(C(=O)c2ccc(OC)cc2)C(O)(c2ccc(Cl)cc2)C1 (stereo not given)	none
CCN1CCN(C(=O)c2ccc(Cl)c(S(=O)(=O)N3CCCCC3)c2)CC1	none
CCOC(=O)C1=C(COC(=O)Cc2ccccc2[N+](=O)[O-])NC(=O)NC1C (stereo not given)	none (no result: GASC-1 inh, Arrestin-AP2 inh)
COc1cc(-c2nnc(SCC(=O)N3c4ccccc4Sc4ccccc43)o2)cc(OC)c1OC	none
Cc1ccc(CNC(=S)Nc2ccc(C)c([N+](=O)[O-])c2)cc1	none
CCN(C(=O)Cn1cnc2c1c(=O)n(C)c(=O)n2C)C1CCCCC1	Arrestin-AP2 inh 60.9 | Arr AP2 CP1 inactive | GST-FITC bead inactive
